Measured values: publication PMC6407133 (Journal of the American Chemical Society, 2018)
Where two headings read alike, the source gives them in different places.

What was measured:
P. berghei = experiment: Plasmodium berghei mouse model of infection; assay type: in vivo; conditions: CD1 mice, 50 mg/kg once daily for 4 days, intravenous
[1] = system: non-confluent human foreskin fibroblast (HFF) cells; experiment: Cell viability assay in mammalian cells; assay type: cell-based; conditions: non-confluent HFFs
Method in brief: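 Nontransformed primary human foreskin fibroblasts, Mycoplasma-tested, seeded nonconfluent at 2500 cells/well less than 24 h before dosing. Test compound dose–response dilutions in media applied for 1 h (then washed out) or 72 h. Viability read by CellTiter-Blue. EC50 values are the mean of n = 9 cultures from three independent experiments run in triplicate.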

P. falciparum W2 = experiment: P. falciparum replication assay; assay type: cell-based, Plasmodium falciparum; conditions: read-out: 72 h EC50 Pf; 72 h treatment, no washout; P. falciparum W2 ring stage

SMILES: CC(C)C[C@@H](/C=C/S(C)(=O)=O)NC(=O)[C@H](CC(C)C)NC(=O)[C@H](Cc1c[nH]c2ccccc12)NC(=O)CN1CCOCC1 [WLL-vs]
- reduction of parasites on day 4 (P. berghei): 98%
- EC50 ([1]; read-out: 1 h EC50 HFF, 1 h treatment): 65.5 ± 15.2 µM
- EC50 ([1]; read-out: 72 h EC50 HFF, 72 h treatment): 1.52 ± 0.41 µM
- EC50 (P. falciparum W2): 0.015 ± 0.005 µM
